Experimental data published in ChEMBL document CHEMBL3108729, “Design, synthesis and anticonvulsant evaluation of N-(benzo[d]thiazol-2-ylcarbamoyl)-2-methyl-4-oxoquinazoline-3(4H)-carbothioamide derivatives: a hybrid pharmacophore approach” (Eur J Med Chem, 2013).

Legend:
Mus musculus [1] = assay: Anticonvulsant activity in ip dosed albino mouse assessed as protection against AMPA-induced clonic phase of seizures after 30 mins; type: functional; conditions: 0.5 h
In short: (§1)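 Mice were dosed i.p. over 10–100 µmol/kg. After 30 min, AMPA was injected i.c.v. into a lateral ventricle under ether anaesthesia, at 9.7 nmol for clonus or 11.7 nmol for forelimb tonic extension. Mice were observed singly for 30 min. ED50 values with 95% confidence limits were derived from dose–response data.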

Rattus norvegicus [2] = assay: Anticonvulsant activity in Wistar rat assessed as inhibition of GABA-induced seizures measuring minimum GABA level per 100 mg whole brain required for 50 % inhibition at 30 mg/kg, po for 7 days (reference value: 51.5 +/- 2.60 ug/100 mg brain); type: functional
In short: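 Adult Wistar rats in groups of six were dosed orally at 30 mg/kg for 7 days. Whole-brain GABA was then measured enzymatically in ethanol extracts as µg/100 mg tissue. Values are mean ± SEM of six rats versus control (Student's t test).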

Rattus norvegicus [3] = assay: Anticonvulsant activity in Wistar rat assessed as inhibition of GABA-induced seizures measuring minimum GABA level per 100 mg whole brain required for 50 % inhibition at 100 mg/kg, ip as single dose measured after 2 hrs (reference value: 46.4 +/- 5.50 ug/100 mg brain); type: functional; conditions: route intraperitoneal
Rattus norvegicus [4] = assay: Hepatotoxicity in albino rat assessed as change in SGOT level at 30 mg/kg, po for 14 days (reference value: 74.2+/-5.95 units/ml); type: toxicity, organism-based; design: dose 30 mg/kg, route oral; conditions: in vivo, 336 h
Rattus norvegicus [5] = assay: Hepatotoxicity in albino rat assessed as change in SGPT level at 30 mg/kg, po for 14 days (reference value: 46.1+/-5.25 units/ml); type: toxicity, organism-based; design: dose 30 mg/kg, route oral; conditions: in vivo, 336 h
Mus musculus [6] = assay: Anticonvulsant activity in ip dosed albino mouse assessed as protection against 6 Hz electroshock-induced seizures after 2 hrs; type: functional
[7] = Protective index, ratio of TD50 for neurotoxicity to ED50 for protection against maximal electroshock-induced seizure in albino rat after 4 hrs; type: toxicity, organism-based; conditions: in vivo, read-out: Ratio TD50/ED50
In short: (§2)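 Rats received oral doses in groups of eight at the time of peak effect, with at least three points in the 10–90% range for seizure protection or minimal neurotoxicity. ED50, TD50 and 95% confidence intervals were computed by regression, and PI was calculated as TD50/ED50.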

[8] = Neurotoxicity in po dosed albino rat after 4 hrs; type: toxicity, organism-based; conditions: in vivo
Rattus norvegicus [9] = assay: Anticonvulsant activity in po dosed albino rat assessed as protection against pentylenetetrazole-induced seizure after 4 hrs; type: functional
Rattus norvegicus [10] = assay: Anticonvulsant activity in po dosed albino rat assessed as protection against maximal electroshock-induced seizures after 4 hrs; type: functional
Mus musculus [11] = assay: Neurotoxicity in ip dosed albino mouse after 4 hrs by rotorod test; type: toxicity, organism-based; conditions: in vivo
In short: (§3)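 Swiss mice, four per dose, received 30, 100 or 300 mg/kg i.p. and were placed on a rotorod at 0.5 and 4 h. Neurotoxicity meant failure to keep balance for 1 min. The value reported is the minimum dose affecting half or more of the mice.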

Mus musculus [12] = assay: Neurotoxicity in ip dosed albino mouse after 0.5 hrs by rotorod test; type: toxicity, organism-based; conditions: in vivo; in short: as §3
Mus musculus [13] = assay: Anticonvulsant activity in ip dosed albino mouse assessed as protection against maximal electroshock-induced seizures after 4 hrs; type: functional; conditions: read-out: MED
Mus musculus [14] = assay: Anticonvulsant activity in ip dosed albino mouse assessed as protection against maximal electroshock-induced seizures after 0.5 hrs; type: functional; conditions: read-out: MED
[15] = Protective index, ratio of TD50 for neurotoxicity to ED50 for protection against pentylenetetrazole-induced seizure in albino rat after 4 hrs; type: toxicity, organism-based; conditions: in vivo, read-out: Ratio TD50/ED50; in short: as §2
Mus musculus [16] = assay: Anticonvulsant activity in ip dosed albino mouse assessed as protection against AMPA-induced tonic phase of seizures after 30 mins; type: functional; conditions: 0.5 h; in short: as §1

SMILES: Cc1nc2ccccc2c(=O)n1C(=S)NC(=O)Nc1nc2ccc(Cl)cc2s1
- ED50 (Mus musculus [1]): 70.3 µmol/kg
- GABA level (Rattus norvegicus [2]): 111 µg/100 mg brain
- GABA level (Rattus norvegicus [3]): 92.1 µg/100 mg brain
- Activity (Rattus norvegicus [4]): 71.2 U/ml
- Activity (Rattus norvegicus [5]): 48.5 U/ml
- ED50 (Mus musculus [6]): 1230 µmol/kg
- selectivity ratio at 4 h [7]: > 17
- TD50 at 4 h [8]: > 2500 µmol/kg
- ED50 (Rattus norvegicus [9]): 722 µmol/kg
- ED50 (Rattus norvegicus [10]): 142 µmol/kg
- MTC (Mus musculus [11]): 300 mg/kg
- MTC (Mus musculus [12]): 300 mg/kg
- minimal effective dose (Mus musculus [13]): 100 mg/kg
- minimal effective dose (Mus musculus [14]): 30 mg/kg
- selectivity ratio at 4 h [15]: > 3.4
- ED50 (Mus musculus [16]): 56.9 µmol/kg
